In ChEMBL document CHEMBL4196042, “Novel indanone derivatives as MAO B/H3R dual-targeting ligands for treatment of Parkinson's disease” (Eur J Med Chem, 2018):
pIC50, pKi: −log10 of the molar value.

Legend:
[1] = target: T1, Amine oxidase [flavin-containing] B (Homo sapiens, UniProt P27338); assay: Inhibition of human MAO-B expressed in baculovirus infected insect cell membranes at 10 uM using kynuramine as substrate by continuous spectrophotometric method relative to control
T1 sequence (P27338 whole entry): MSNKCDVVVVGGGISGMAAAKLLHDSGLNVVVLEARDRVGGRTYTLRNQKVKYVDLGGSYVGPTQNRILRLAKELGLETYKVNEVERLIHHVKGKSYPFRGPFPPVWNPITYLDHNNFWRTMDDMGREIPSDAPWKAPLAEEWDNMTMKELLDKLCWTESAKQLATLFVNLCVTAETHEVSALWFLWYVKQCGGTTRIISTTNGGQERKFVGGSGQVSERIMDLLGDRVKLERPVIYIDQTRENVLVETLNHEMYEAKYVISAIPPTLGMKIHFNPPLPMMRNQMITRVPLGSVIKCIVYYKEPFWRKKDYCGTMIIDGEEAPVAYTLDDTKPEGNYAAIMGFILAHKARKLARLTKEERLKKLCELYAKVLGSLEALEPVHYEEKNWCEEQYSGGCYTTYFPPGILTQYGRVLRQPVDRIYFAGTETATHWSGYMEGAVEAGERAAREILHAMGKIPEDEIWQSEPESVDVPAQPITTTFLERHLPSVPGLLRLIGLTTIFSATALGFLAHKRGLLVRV

[2] = target: T2, Amine oxidase [flavin-containing] A (Homo sapiens, UniProt P21397); assay: Inhibition of human MAO-A expressed in baculovirus infected insect cell membranes at 10 uM using kynuramine as substrate by continuous spectrophotometric method relative to control
T2 sequence (P21397 whole entry): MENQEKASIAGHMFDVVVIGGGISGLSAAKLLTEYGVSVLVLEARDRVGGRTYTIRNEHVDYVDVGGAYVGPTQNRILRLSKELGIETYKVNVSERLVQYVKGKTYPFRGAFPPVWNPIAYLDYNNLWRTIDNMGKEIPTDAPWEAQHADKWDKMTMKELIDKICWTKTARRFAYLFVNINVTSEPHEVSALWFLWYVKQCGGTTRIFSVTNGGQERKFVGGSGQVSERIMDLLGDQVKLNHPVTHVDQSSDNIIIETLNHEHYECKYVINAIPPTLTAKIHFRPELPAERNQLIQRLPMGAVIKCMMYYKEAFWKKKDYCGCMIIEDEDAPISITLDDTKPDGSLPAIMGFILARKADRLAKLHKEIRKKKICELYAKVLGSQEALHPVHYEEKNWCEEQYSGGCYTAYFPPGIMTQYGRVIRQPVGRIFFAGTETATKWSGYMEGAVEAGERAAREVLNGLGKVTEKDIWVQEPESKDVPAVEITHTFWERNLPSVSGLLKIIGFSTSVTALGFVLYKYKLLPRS

[3] = target: T3, Histamine H3 receptor (Homo sapiens, UniProt Q9Y5N1); assay: Displacement of [3H]-N-alpha-methylhistamine from human H3R expressed in HEK293 cell membranes after 90 mins by liquid scintillation counting method
T3 sequence (Q9Y5N1 whole entry): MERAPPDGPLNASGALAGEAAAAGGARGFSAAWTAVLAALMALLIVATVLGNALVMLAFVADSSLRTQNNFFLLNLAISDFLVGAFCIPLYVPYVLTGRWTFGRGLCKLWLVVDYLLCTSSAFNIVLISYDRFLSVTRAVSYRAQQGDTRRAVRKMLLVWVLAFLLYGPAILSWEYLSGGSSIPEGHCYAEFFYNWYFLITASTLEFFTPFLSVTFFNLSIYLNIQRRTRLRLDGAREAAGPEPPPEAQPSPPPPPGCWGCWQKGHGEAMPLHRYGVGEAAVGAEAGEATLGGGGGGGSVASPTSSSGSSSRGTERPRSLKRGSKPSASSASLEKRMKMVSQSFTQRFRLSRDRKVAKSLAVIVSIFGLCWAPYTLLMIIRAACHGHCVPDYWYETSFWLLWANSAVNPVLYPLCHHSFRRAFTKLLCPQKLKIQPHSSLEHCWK
Summary of the method: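 Membranes (20 µg) from HEK-293 cells stably expressing human H3R were incubated with 2 nM [3H]-N-α-methylhistamine and at least seven test concentrations. Incubation was 90 min at room temperature, with shaking, in 75 mM Tris/HCl (pH 7.4), 12.5 mM MgCl2 and 100 mM NaCl. Nonspecific binding used 10 µM pitolisant. Counting was by liquid scintillation; Ki came from Cheng-Prusoff on one-site competition fits, at least in duplicate.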

[4] = organism: Homo sapiens; assay: Selectivity index, ratio of IC50 for human MAO-A expressed in baculovirus infected insect cell membranes without preincubation with enzyme to IC50 for human MAO-B expressed in baculovirus infected insect cell membranes without preincubation with enzyme
Summary of the method: (§1)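 Human recombinant membrane-bound MAO A and MAO B were tested with inhibitor at 0.001–100 µM and kynuramine at 2×KM. Conditions were 50 mM potassium phosphate, pH 7.4, 20 min at 37°C, no preincubation, with NaOH stop and fluorimetric 4-hydroxyquinoline read-out. IC50 came from a three-parameter log-inhibitor fit with the bottom fixed at zero, from at least three independent experiments in at least duplicate. SI = IC50 MAO A / IC50 MAO B.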

[5] = target: T2, Amine oxidase [flavin-containing] A; assay: Inhibition of human MAO-A expressed in baculovirus infected insect cell membranes using kynuramine as substrate after 15 to 20 mins by discontinuous fluorimetric method
Summary of the method: as §1

[6] = target: T3, Histamine H3 receptor; assay: Displacement of [125I]iodoproxyfan from human H3R expressed in CHOK1 cell membranes after 60 mins by gamma counting method
[7] = target: T1, Amine oxidase [flavin-containing] B; assay: Inhibition of human MAO-B expressed in baculovirus infected insect cell membranes using kynuramine as substrate after 15 to 20 mins by discontinuous fluorimetric method
[8] = target: T1, Amine oxidase [flavin-containing] B; assay: Inhibition of human MAO-B expressed in baculovirus infected insect cell membranes at 2 uM using kynuramine as substrate after 15 to 20 mins by discontinuous fluorimetric method relative to control
Summary of the method: (§2)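 Single-point screen (10, 2 or 5 µM) on human recombinant membrane-bound MAO A or MAO B. Kynuramine was used at 2×KM (KM 30 µM for MAO A, 20 µM for MAO B) in 50 mM potassium phosphate, pH 7.4, 37°C for 20 min, started with enzyme and stopped with 2 N NaOH. 4-Hydroxyquinoline was read fluorimetrically (Ex 320, Em 405 nm) as % of no-inhibitor control; at least two independent experiments in duplicate.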

[9] = target: T1, Amine oxidase [flavin-containing] B; assay: Reversible inhibition of human MAO-B expressed in baculovirus infected insect cell membranes using excess of kynuramine substrate preincubated for 30 to 60 mins followed by 50 fold compound dilution by fluorimetric method
Summary of the method: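 MAO B (10 ng/µL) was preincubated with inhibitor at 10× IC50 for 0, 30 or 60 min at 37°C. […] Residual activity was measured fluorimetrically at saturating kynuramine (10×KM), as % of the matched no-inhibitor control. Data are from at least two independent experiments in duplicate, global fit.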

[10] = target: T1, Amine oxidase [flavin-containing] B; assay: Inhibition of human MAO-B expressed in baculovirus infected insect cell membranes using kynuramine as substrate preincubated for 30 mins followed by substrate addition measured after 15 to 20 mins by discontinuous fluorimetric method
[11] = target: T1, Amine oxidase [flavin-containing] B; assay: Inhibition of human MAO-B expressed in baculovirus infected insect cell membranes at 5 uM using kynuramine as substrate after 15 to 20 mins by discontinuous fluorimetric method relative to control
Summary of the method: as §2

| SMILES | inhibition at 10 µM [1] [%] | inhibition at 10 µM [2] [%] | pKi [3] | Ratio IC50 [4] | pIC50 [5] | pKi [6] | pIC50 [7] | inhibition at 2 µM [8] [%] | inhibition (INH) [9] | pIC50 [10] | inhibition at 5 µM [11] [%] |
| --- | --- | --- | --- | --- | --- | --- | --- | --- | --- | --- | --- |
| COc1ccc2c(c1)C(=O)/C(=C/c1ccc(OCCCN3CCCCC3)cc1)C2 | 51 to 75 | 51 to 75 | 7.96 | – | – | – | – | – | – | – | – |
| O=C1CCc2cc(OCCCN3CCCCC3)ccc21 | 26 to 50 | ≤ 25 | 6.80 | – | – | – | – | – | – | – | – |
| O=C1/C(=C/c2ccccc2)Cc2cc(OCCCN3CCCCC3)ccc21 | 51 to 75 | ≤ 25 | 8.41 | – | – | – | – | – | – | – | – |
| O=C(c1ccc(OCCCN2CCCCC2)cc1)C1CC1 | – | – | 7.96 | > 12 | < 4.30 | 8.80 | 5.41 | – | – | – | – |
| O=C1/C(=C/c2ccc(OCCCN3CCCCC3)cc2)Cc2ccc(OCc3ccc(Br)cc3)cc21 | – | – | 7.49 | 3.7 | 5.26 | – | 5.84 | 51 to 75 | Active | 6.63 | – |
| O=C1/C(=C/c2ccc(OCCCN3CCCCC3)cc2)Cc2ccccc21 | 51 to 75 | ≤ 25 | 8.68 | – | – | – | – | – | – | – | – |
| O=C1/C(=C/c2ccc(OCCCN3CCCCC3)cc2)Cc2cc(F)ccc21 | 76 to 100 | – | 8.66 | 4.8 | 5.04 | – | 5.71 | – | Active | 6.27 | – |
| O=C1CCc2cc(OCCN3CCCCC3)ccc21 | 26 to 50 | ≤ 25 | 6.69 | – | – | – | – | – | – | – | – |
| COc1ccc2c(c1)C/C(=C\c1ccc(OCCCN3CCCCC3)cc1)C2=O | 51 to 75 | ≤ 25 | 7.48 | – | – | – | – | – | – | – | – |
| O=C1/C(=C/c2ccccc2)Cc2ccc(OCCN3CCCCC3)cc21 | 76 to 100 | ≤ 25 | 6.16 | – | – | – | – | – | – | – | – |
| O=C1CCc2ccc(OCCCN3CCCCC3)cc21 | 51 to 75 | ≤ 25 | 6.52 | – | – | – | – | – | – | – | – |
| O=C1/C(=C/c2ccc(OCCCN3CCCCC3)cc2)Cc2cc(OCc3ccc(Br)cc3)ccc21 | – | – | 8.19 | > 36 | < 5.00 | – | 6.56 | – | Active | 6.58 | 76 to 100 |
| O=C1CCc2ccc(OCCN3CCCC3)cc21 | 26 to 50 | ≤ 25 | 5.21 | – | – | – | – | – | – | – | – |
| O=C1CCc2cc(OCCN3CCCC3)ccc21 | ≤ 25 | 26 to 50 | 6.46 | – | – | – | – | – | – | – | – |
| O=C1/C(=C/c2ccccc2)Cc2ccc(OCCCN3CCCCC3)cc21 | 51 to 75 | ≤ 25 | 7.41 | – | – | – | – | – | – | – | – |
